From ChEMBL document CHEMBL1137710, “Synthesis and in vitro antitumor activity of new quinoxaline derivatives” (2009)

Assays:
Assay type in all cases: functional
MDA-MB-435 = experiment: Growth inhibition of human MDA-MB-435 cells after 48 hrs by sulforhodamine B assay; details: MDA-MB-435, 48 h
How it was run: (§1)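 NCI 60-human-tumor-cell-line panel, with compounds tested over a 5-log dose range. Values are taken from dose-response curves as log10 molar concentrations: GI50 is 50% net growth inhibition, TGI is total growth inhibition, and LC50 is 50% net cell death.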

OVCAR-4 = experiment: Growth inhibition of human OVCAR4 cells after 48 hrs by sulforhodamine B assay; details: OVCAR-4, 48 h; how it was run: as §1
IGROV-1 = experiment: Growth inhibition of human IGROV1 cells after 48 hrs by sulforhodamine B assay; details: IGROV-1, 48 h; how it was run: as §1
NCI-H460 [1] = experiment: Growth inhibition of human NCI-H460 cells after 48 hrs by sulforhodamine B assay; details: NCI-H460, 48 h; how it was run: as §1
A549 = experiment: Growth inhibition of human A549 cells after 48 hrs by sulforhodamine B assay; details: A549, 48 h; how it was run: as §1
SK-OV-3 = experiment: Growth inhibition of human SKOV3 cells after 48 hrs by sulforhodamine B assay; details: SK-OV-3, 48 h; how it was run: as §1
MCF7 [2] = experiment: Growth inhibition of human MCF7 cells after 48 hrs by sulforhodamine B assay; details: MCF7, 48 h; how it was run: as §1
COLO 205 = experiment: Growth inhibition of human COLO205 cells after 48 hrs by sulforhodamine B assay; details: COLO 205, 48 h; how it was run: as §1
RXF 393 = experiment: Growth inhibition of human RXF393 cells after 48 hrs by sulforhodamine B assay; details: RXF 393, 48 h; how it was run: as §1
U-251 = experiment: Growth inhibition of human U251 cells after 48 hrs by sulforhodamine B assay; details: U-251, 48 h
How it was run: (§2)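 Run in the NCI 60-human-tumour-cell-line panel, tested over a 5-log dose range. Dose–response curves gave three values per cell line, each as a log10 molar concentration: GI50 (50% inhibition of net cell growth), TGI (total inhibition of net growth) and LC50 (50% net cell death). The mean graph midpoint is the arithmetic mean over all lines, with insensitive lines entered at the highest concentration tested.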

UACC-62 = experiment: Growth inhibition of human UACC62 cells after 48 hrs by sulforhodamine B assay; details: UACC-62, 48 h; how it was run: as §2
TK-10 = experiment: Growth inhibition of human TK10 cells after 48 hrs by sulforhodamine B assay; details: TK-10, 48 h; how it was run: as §2
SNB-19 = experiment: Growth inhibition of human SNB19 cells after 48 hrs by sulforhodamine B assay; details: SNB-19, 48 h; how it was run: as §2
UACC-257 = experiment: Growth inhibition of human UACC257 cells after 48 hrs by sulforhodamine B assay; details: UACC-257, 48 h; how it was run: as §2
SF-268 [3] = experiment: Anticancer activity against human SF268 cells assessed as cell growth at 100 uM after 48 hrs by sulforhodamine B assay; details: SF-268, 48 h, read-out: Activity
SF-295 = experiment: Growth inhibition of human SF295 cells after 48 hrs by sulforhodamine B assay; details: SF-295, 48 h; how it was run: as §1
M14 = experiment: Growth inhibition of human M14 cells after 48 hrs by sulforhodamine B assay; details: M14, 48 h; how it was run: as §1
PC-3 = experiment: Growth inhibition of human PC3 cells after 48 hrs by sulforhodamine B assay; details: PC-3, 48 h; how it was run: as §1
DU-145 = experiment: Growth inhibition of human DU145 cells after 48 hrs by sulforhodamine B assay; details: DU-145, 48 h; how it was run: as §1
SW-620 = experiment: Growth inhibition of human SW620 cells after 48 hrs by sulforhodamine B assay; details: SW-620, 48 h; how it was run: as §2
SK-MEL-5 = experiment: Growth inhibition of human SK-MEL-5 cells after 48 hrs by sulforhodamine B assay; details: SK-MEL-5, 48 h; how it was run: as §1
MDA-MB-231 = experiment: Growth inhibition of human MDA-MB-231 cells after 48 hrs by sulforhodamine B assay; details: MDA-MB-231, 48 h; how it was run: as §1
OVCAR-8 = experiment: Growth inhibition of human OVCAR8 cells after 48 hrs by sulforhodamine B assay; details: OVCAR-8, 48 h; how it was run: as §1
HCT-116 = experiment: Growth inhibition of human HCT116 cells after 48 hrs by sulforhodamine B assay; details: HCT-116, 48 h; how it was run: as §1
NCI-H460 [4] = experiment: Anticancer activity against human NCI-H460 cells assessed as cell growth at 100 uM after 48 hrs by sulforhodamine B assay; details: NCI-H460, 48 h, read-out: Activity
SF-268 [5] = experiment: Growth inhibition of human SF268 cells after 48 hrs by sulforhodamine B assay; details: SF-268, 48 h; how it was run: as §1
MCF7 [6] = experiment: Anticancer activity against human MCF7 cells assessed as cell growth at 100 uM after 48 hrs by sulforhodamine B assay; details: MCF7, 48 h, read-out: Activity
[7] = Growth inhibition of human […] cells after 48 hrs by sulforhodamine B assay; how it was run: as §1
SK-MEL-28 = experiment: Growth inhibition of human SK-MEL-28 cells after 48 hrs by sulforhodamine B assay; details: SK-MEL-28, 48 h; how it was run: as §1
NCI-H23 = experiment: Growth inhibition of human NCI-H23 cells after 48 hrs by sulforhodamine B assay; details: NCI-H23, 48 h; how it was run: as §1
[8] = read-out: pLC50 (the source's name) (converted)

Nc1cc(N)c2nc(-c3ccccc3)c(NCc3ccc(Cl)c(Cl)c3)nc2c1
GI50 (MDA-MB-435): 2.75 µM
CC50 (MDA-MB-435; [8]): 52.5 µM
TGI (MDA-MB-435; read-out: pTGI (converted)): 7.59 µM
GI50 (OVCAR-4): 11.7 µM
CC50 (OVCAR-4; [8]): > 100 µM
TGI (OVCAR-4; read-out: pTGI (converted)): > 100 µM
GI50 (IGROV-1): 1.95 µM
CC50 (IGROV-1; [8]): 29.5 µM
TGI (IGROV-1; read-out: pTGI (converted)): 5.89 µM
GI50 (NCI-H460 [1]): 20.9 µM
LC50 (50% net cell kill) (NCI-H460 [1]): > 100 µM
TGI (NCI-H460 [1]; read-out: pTGI (converted)): 46.8 µM
GI50 (A549): 10.7 µM
LC50 (A549): 69.2 µM
TGI (A549; read-out: pTGI (converted)): 27.5 µM
GI50 (SK-OV-3): 18.6 µM
CC50 (SK-OV-3; [8]): 69.2 µM
TGI (SK-OV-3; read-out: pTGI (converted)): 36.3 µM
GI50 (MCF7 [2]): 12.3 µM
CC50 (MCF7 [2]; [8]): > 100 µM
TGI (MCF7 [2]; read-out: pTGI (converted)): 53.7 µM
GI50 (COLO 205): 17 µM
LC50 (50% net cell kill) (COLO 205): 66.1 µM
TGI (COLO 205; read-out: pTGI (converted)): 33.9 µM
GI50 (RXF 393): 3.09 µM
CC50 (RXF 393; [8]): > 100 µM
TGI (RXF 393; read-out: pTGI (converted)): 17 µM
GI50 (U-251): 2.09 µM
LC50 (50% net cell kill) (U-251): > 100 µM
GI50 (UACC-62): 14.1 µM
CC50 (UACC-62; [8]): 67.6 µM
TGI (UACC-62; read-out: pTGI (converted)): 30.9 µM
GI50 (TK-10): 12.9 µM
CC50 (TK-10; [8]): 72.4 µM
TGI (TK-10; read-out: pTGI (converted)): 30.2 µM
GI50 (SNB-19): 22.4 µM
LC50 (SNB-19): > 100 µM
TGI (SNB-19; read-out: pTGI (converted)): 51.3 µM
GI50 (UACC-257): 4.57 µM
CC50 (UACC-257; [8]): 43.7 µM
TGI (UACC-257; read-out: pTGI (converted)): 15.8 µM
growth at 100 µM (SF-268 [3]): 0%
GI50 (SF-295): 15.5 µM
LC50 (50% net cell kill) (SF-295): 89.1 µM
TGI (SF-295; read-out: pTGI (converted)): 37.2 µM
GI50 (M14): 15.8 µM
CC50 (M14; [8]): 75.9 µM
TGI (M14; read-out: pTGI (converted)): 34.7 µM
GI50 (PC-3): 1.74 µM
CC50 (PC-3; [8]): 19.1 µM
TGI (PC-3; read-out: pTGI (converted)): 5.13 µM
GI50 (DU-145): 16.2 µM
CC50 (DU-145; [8]): 69.2 µM
TGI (DU-145; read-out: pTGI (converted)): 33.1 µM
GI50 (SW-620): 3.24 µM
CC50 (SW-620; [8]): > 100 µM
TGI (SW-620; read-out: pTGI (converted)): 9.77 µM
GI50 (SK-MEL-5): 3.47 µM
CC50 (SK-MEL-5; [8]): 34.7 µM
TGI (SK-MEL-5; read-out: pTGI (converted)): 10.7 µM
GI50 (MDA-MB-231): 1.58 µM
CC50 (MDA-MB-231; [8]): > 100 µM
TGI (MDA-MB-231; read-out: pTGI (converted)): 4.47 µM
GI50 (OVCAR-8): 3.39 µM
CC50 (OVCAR-8; [8]): > 100 µM
TGI (OVCAR-8; read-out: pTGI (converted)): 13.5 µM
GI50 (HCT-116): 11.5 µM
LC50 (concentration causing 50% net cell death) (HCT-116): 50.1 µM
TGI (HCT-116; read-out: pTGI (converted)): 24 µM
growth at 100 µM (NCI-H460 [4]): 0%
GI50 (SF-268 [5]): 20 µM
LC50 (SF-268 [5]): > 100 µM
TGI (SF-268 [5]; read-out: pTGI (converted)): 55 µM
growth at 100 µM (MCF7 [6]): 0%
GI50 [7]: 1.66 µM
LC50 [7]: 8.32 µM
TGI ([7]; read-out: pTGI (converted)): 3.72 µM
GI50 (SK-MEL-28): 18.6 µM
CC50 (SK-MEL-28; [8]): 93.3 µM
TGI (SK-MEL-28; read-out: pTGI (converted)): 41.7 µM
GI50 (NCI-H23): 14.1 µM
LC50 (50% net cell kill concentration) (NCI-H23): 55 µM
TGI (NCI-H23; read-out: pTGI (converted)): 27.5 µM
